Measurements as given in ChEMBL document CHEMBL1147383, “Use of alkenylresorcinols from Ononis speciosa as synthetic precursors of compounds with potential biological activity” (J Nat Prod, 1993).
Activity calls are given as the source filed them. The rule behind the calls is not given here.

How the values were obtained:
Alcaligenes faecalis = experiment: Antibacterial activity against Alcaligenes faecalis after 18 hrs by disk diffusion assay; format: functional, organism-based
Method in brief: (§1)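 Gram-negative strains were grown in brain-heart agar and incubated at 37°. BHA plates were inoculated with 0.1 ml of 8-h cultures. 6-mm paper disks carried 100 or 200 µg of compound. Plates stood 1 h at 4° to allow diffusion before incubation. The inhibition halo diameter (mm) was measured after 18 h.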

Proteus = experiment: Antibacterial activity against Proteus after 18 hrs by disk diffusion assay; format: functional, organism-based; method in brief: as §1
Priestia megaterium [1] = experiment: Antibacterial activity against Bacillus megaterium at 200 ug/disk after 18 hrs by disk diffusion assay; format: functional
Method in brief: (§2)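 Disk diffusion. Gram-positive strains were grown in brain-heart agar and incubated at 28°. BHA plates were seeded with 0.1 ml of 8-h cultures. 6-mm paper disks were loaded with 100 or 200 µg of compound. Plates were held at 4° for 1 h for diffusion, then incubated. Growth-inhibition halo diameter (mm) was read at 18 h.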

Staphylococcus aureus = experiment: Antibacterial activity against Staphylococcus aureus ATCC 8 at 200 ug/disk after 18 hrs by disk diffusion assay; format: functional; conditions: for zone of inhibition at 200 µg/disc: ATCC 8, 18 h, read-out: Diameter of inhibition zone; method in brief: as §2
Bacillus licheniformis [2] = experiment: Antibacterial activity against Bacillus licheniformis CECT20 at 200 ug/disk after 18 hrs by disk diffusion assay; format: functional; conditions: read-out: Diameter of inhibition zone; method in brief: as §2
Pseudomonas fluorescens = experiment: Antibacterial activity against Pseudomonas fluorescens N5 after 18 hrs by disk diffusion assay; format: functional, organism-based; method in brief: as §1
Priestia megaterium [3] = experiment: Antibacterial activity against Bacillus megaterium at 100 ug/disk after 18 hrs by disk diffusion assay; format: functional; method in brief: as §2
Enterococcus faecalis [4] = experiment: Antibacterial activity against Enterococcus faecalis S-86 at 100 ug/disk after 18 hrs by disk diffusion assay; format: functional; conditions: read-out: Diameter of inhibition zone; method in brief: as §2
Niallia circulans [5] = experiment: Antibacterial activity against Bacillus circulans at 100 ug/disk after 18 hrs by disk diffusion assay; format: functional; conditions: for zone of inhibition at 100 µg/disc: read-out: Diameter of inhibition zone; method in brief: as §2
Botrytis cinerea [6] = experiment: Antifungal activity against Botrytis cinerea CECT 2100 after 18 hrs by disk diffusion assay; format: functional, organism-based
Method in brief: (§3)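 Botrytis strains were grown on potato agar at 28°. Plates were inoculated with 0.1 ml of 8-h cultures. 6-mm paper disks were impregnated with 100 or 200 µg. Plates were held 1 h at 4° for diffusion, then incubated. Growth-inhibition halo diameter (mm) was read 18 h after incubation.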

Niallia circulans [7] = experiment: Antibacterial activity against Bacillus circulans at 200 ug/disk after 18 hrs by disk diffusion assay; format: functional; conditions: read-out: Diameter of inhibition zone; method in brief: as §2
Escherichia coli = experiment: Antibacterial activity against Escherichia coli U9 after 18 hrs by disk diffusion assay; format: functional, organism-based; method in brief: as §1
Saccharomyces cerevisiae [8] = experiment: Antifungal activity against Saccharomyces cerevisiae K-2 after 18 hrs by disk diffusion assay; format: functional, organism-based
Method in brief: (§4)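 Yeast strains were grown in YEPG at 28°. Plates were seeded with 0.1 ml of 8-h-old cultures. 6-mm paper disks were impregnated with 100 or 200 µg. Diffusion ran 1 h at 4°, followed by incubation. Zone of growth inhibition (diameter, mm) was recorded 18 h after incubation.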

Saccharomyces cerevisiae [9] = experiment: Antifungal activity against Saccharomyces cerevisiae S1 after 18 hrs by disk diffusion assay; format: functional, organism-based; method in brief: as §4
Salmonella = experiment: Antibacterial activity against Salmonella after 18 hrs by disk diffusion assay; format: functional, organism-based; method in brief: as §1
[10] = tested on: Pseudomonas reptilivorous; experiment: Antibacterial activity against Pseudomonas reptilovora after 18 hrs by disk diffusion assay; format: functional, organism-based; method in brief: as §1
Aspergillus niger = experiment: Antifungal activity against Aspergillus niger ATCC 9142 after 18 hrs by disk diffusion assay; format: functional, organism-based
Method in brief: (§5)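 Filamentous fungi were grown on Sabouraud agar with chloramphenicol at 28°. Plates were inoculated with 0.1 ml of 8-h cultures. 6-mm disks bearing 100 or 200 µg were applied. Plates were kept at 4° for 1 h, then incubated. Inhibition halo diameter (mm) was read at 18 h.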

Enterococcus faecalis [11] = experiment: Antibacterial activity against Enterococcus faecalis S-86 at 200 ug/disk after 18 hrs by disk diffusion assay; format: functional; conditions: read-out: Diameter of inhibition zone; method in brief: as §2
Bacillus licheniformis [12] = experiment: Antibacterial activity against Bacillus licheniformis CECT20 at 100 ug/disk after 18 hrs by disk diffusion assay; format: functional; conditions: read-out: Diameter of inhibition zone; method in brief: as §2
Saccharomyces cerevisiae [13] = experiment: Antifungal activity against Saccharomyces cerevisiae X-3 after 18 hrs by disk diffusion assay; format: functional, organism-based; method in brief: as §4
Bacillus subtilis [14] = experiment: Antibacterial activity against Bacillus subtilis CECT 397 at 200 ug/disk after 18 hrs by disk diffusion assay; format: functional; method in brief: as §2
Bacillus subtilis [15] = experiment: Antibacterial activity against Bacillus subtilis CECT 397 at 100 ug/disk after 18 hrs by disk diffusion assay; format: functional; method in brief: as §2
Fusarium fujikuroi = experiment: Antifungal activity against Gibberella fujikuroi IMI 58289 after 18 hrs by disk diffusion assay; format: functional, organism-based; method in brief: as §5
Botrytis cinerea [16] = experiment: Antifungal activity against Botrytis cinerea CECT 2850 after 18 hrs by disk diffusion assay; format: functional, organism-based; method in brief: as §3
Micrococcus luteus = experiment: Antibacterial activity against Micrococcus lysodeikticus at 200 ug/disk after 18 hrs by disk diffusion assay; format: functional; conditions: read-out: Diameter of inhibition zone; method in brief: as §2
[17] = read-out: Diameter of inhibition zone

Structure (SMILES) | Activity (Alcaligenes faecalis) | Activity (Proteus) | Activity (Priestia megaterium [1]) | zone of inhibition at 200 µg/disc (Bacillus licheniformis [2]) [mm] | Activity (Pseudomonas fluorescens) | zone of inhibition at 100 µg/disc (Enterococcus faecalis [4]) [mm] | Activity (Botrytis cinerea [6]) | zone of inhibition at 200 µg/disc (Niallia circulans [7]) [mm] | Activity (Escherichia coli) | Activity (Saccharomyces cerevisiae [8]) | Activity (Saccharomyces cerevisiae [9]) | Activity (Salmonella) | Activity [10] | Activity (Aspergillus niger) | zone of inhibition at 200 µg/disc (Enterococcus faecalis [11]) [mm] | zone of inhibition at 100 µg/disc (Bacillus licheniformis [12]) [mm] | Activity (Saccharomyces cerevisiae [13]) | Activity (Fusarium fujikuroi) | Activity (Botrytis cinerea [16]) | zone of inhibition at 200 µg/disc (Micrococcus luteus) [mm] | other results
CCCCC[C@H](/C=C\CCCCCCCc1cc(O)cc(O)c1)OC(C)=O | inactive | inactive | inactive | 9 | inactive | 7 | inactive | 7 | inactive | inactive | inactive | inactive | inactive | inactive | 6 | 7 | inactive | inactive | inactive | 7 | Activity (Staphylococcus aureus): inactive; Activity (Priestia megaterium [3]): inactive; zone of inhibition at 100 µg/disc (Niallia circulans [5]): 7 mm; Activity (Bacillus subtilis [14]): inactive; Activity (Bacillus subtilis [15]): inactive
CCCCCC/C=C\CCCCCCCc1cc(O)cc(O)c1C(=O)O | inactive | inactive | inactive | 15 | inactive | 16 | inactive | 7 | inactive | inactive | inactive | inactive | inactive | inactive | 30 | 15 | inactive | inactive | inactive | 7 | zone of inhibition at 200 µg/disc (Staphylococcus aureus): 7 mm; Activity (Priestia megaterium [3]): inactive; Activity (Niallia circulans [5]): inactive; Activity (Bacillus subtilis [14]): inactive; Activity (Bacillus subtilis [15]): inactive
CCCCC[C@H](/C=C\CCCCCCCc1cc(O)cc(O)c1C(=O)O)OC(C)=O | inactive | inactive |  | 22 | inactive | 13 | inactive | 9 | inactive | inactive | inactive | inactive | inactive | inactive | 15 | 18 | inactive | inactive | inactive | 13 | zone of inhibition at 200 µg/disc (Priestia megaterium [1]; [17]): 7 mm; zone of inhibition at 200 µg/disc (Staphylococcus aureus): 7 mm; zone of inhibition at 100 µg/disc (Priestia megaterium [3]; [17]): 7 mm; zone of inhibition at 100 µg/disc (Niallia circulans [5]): 8 mm; zone of inhibition at 200 µg/disc (Bacillus subtilis [14]; [17]): 8 mm; zone of inhibition at 100 µg/disc (Bacillus subtilis [15]; [17]): 7 mm
